From ChEMBL document CHEMBL1148641, “Design and synthesis of novel sulfonamide-containing bradykinin hB2 receptor antagonists. 1. Synthesis and SAR of alpha,alpha-dimethylglycine sulfonamides” (J Med Chem, 2006)

Assays:
B2 bradykinin receptor [1] = molecular target: T1, B2 bradykinin receptor (Homo sapiens, UniProt P30411); experiment: Displacement of [3H]BK from human B2 receptor transfected in CHO cells; assay type: cell-based
T1 sequence (P30411 whole entry): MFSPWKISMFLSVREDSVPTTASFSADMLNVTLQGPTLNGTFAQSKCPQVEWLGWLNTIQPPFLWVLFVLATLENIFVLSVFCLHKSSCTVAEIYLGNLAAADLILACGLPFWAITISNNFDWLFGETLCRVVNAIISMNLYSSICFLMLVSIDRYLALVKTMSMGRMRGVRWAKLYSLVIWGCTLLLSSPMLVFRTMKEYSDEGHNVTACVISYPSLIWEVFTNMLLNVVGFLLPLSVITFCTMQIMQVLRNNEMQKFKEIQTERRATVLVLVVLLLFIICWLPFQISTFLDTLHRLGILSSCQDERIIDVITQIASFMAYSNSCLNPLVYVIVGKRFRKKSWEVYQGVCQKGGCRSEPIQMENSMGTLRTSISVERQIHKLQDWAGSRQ
Outline: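 Membranes from stably transfected CHO cells (100-150 µg/mL) incubated 60 min at room temperature with [³H]BK at 0.1-0.2 nM in TES buffer pH 7.4 with 1,10-phenanthroline, bacitracin and BSA, 1% DMSO final. Competitor 1 pM-10 µM; nonspecific binding with 1 µM BK. Filtration, scintillation counting; IC50 converted to pKi by Cheng-Prusoff.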

B2 bradykinin receptor [2] = molecular target: T1, B2 bradykinin receptor; experiment: Activity at human B2 receptor transfected in CHO cells assessed as ability to antagonize BK-induced inositol-phosphate accumulation; assay type: functional, cell-based; conditions: read-out: pA2 (converted)
Outline: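 Stably transfected CHO cells (1.8 × 10⁵/well) grown overnight at 37 °C, then labeled 24 h with [³H]myo-inositol (1 µCi/well). Antagonist preincubation 20 min at a nanomolar concentration, then BK 1 × 10^-11 to 1 × 10^-5 M for 40 min at 37 °C in LiCl-containing buffer, pH 7.4. IP1 radioactivity by liquid scintillation; pA₂ from EC50 concentration-ratios of sigmoidal fits.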

Cavia porcellus [3] = experiment: Inhibition of BK-induced bronchoconstriction in guinea pig intratracheally administered at 300 nmol/kg for 210 min; assay type: functional; conditions: inhaled or nasal, 3.5 h
Outline: (§1)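 Anesthetized guinea pigs given compound intratracheally at 300 nmol/kg. BK-induced bronchoconstriction and BK-induced hypotension followed over time after dosing.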

Cavia porcellus [4] = experiment: Reduction in hypotensive effect in guinea pig intratracheally administered at 300 nmol/kg for 60 min; assay type: functional; design: scale not given: the % may be the effect or the level left; outline: as §1

Ki (B2 bradykinin receptor [1]) [nM]	Kb (B2 bradykinin receptor [2]) [nM]	SMILES	other results
79.4	–	Cc1ccc2cccc(OCc3c(Cl)ccc(S(=O)(=O)NC(C)(C)C(=O)NCCCNCc4ccc(S(C)(=O)=O)cc4)c3Cl)c2n1	–
0.631	2.51	Cc1cc(C)c2cccc(OCc3c(Cl)ccc(S(=O)(=O)NC(C)(C)C(=O)N4CCN(C(=O)C[C@@H](N)CCCN(C)C)CC4)c3Cl)c2n1	–
1	7.94	Cc1ccc2cccc(OCc3c(Cl)ccc(S(=O)(=O)NC(C)(C)C(=O)N4CCN(C(=N)NCCCCCCN)CC4)c3Cl)c2n1	–
1.26	7.94	Cc1ccc2cccc(OCc3c(Cl)ccc(S(=O)(=O)NC(C)(C)C(=O)N4CCN(C(=O)C[C@@H](N)CCCCN=C(N)N)CC4)c3Cl)c2n1	–
2	11.2	Cc1ccc2cccc(OCc3c(Cl)ccc(S(=O)(=O)NC(C)(C)C(=O)N4CCN(C(=O)[C@@H](N)CCCCN(C)C)CC4)c3Cl)c2n1	–
100	–	Cc1ccc2cccc(OCc3c(Cl)ccc(S(=O)(=O)NC(C)(C)C(=O)NCCN)c3Cl)c2n1	–
200	–	Cc1ccc2cccc(OCc3c(Cl)ccc(S(=O)(=O)NC(C)(C)C(=O)NCCCN(C)C)c3Cl)c2n1	–
0.794	–	Cc1cc(C)c2cccc(OCc3c(Cl)ccc(S(=O)(=O)N4CCC[C@@H]4C(=O)NCCCNC(=O)c4ccc(C(=N)N)cc4)c3Cl)c2n1	–
25.1	–	Cc1cc(C)c2cccc(OCc3c(Cl)ccc(S(=O)(=O)NC(C)(C)C(=O)NCCCN)c3Cl)c2n1	–
158	–	Cc1ccc2cccc(OCc3c(Cl)ccc(S(=O)(=O)NC(C)(C)C(=O)NCCCNCc4ccc(N(C)C)cc4)c3Cl)c2n1	–
631	–	Cc1ccc2cccc(OCc3c(Cl)ccc(S(=O)(=O)NC(C)(C)C(=O)NCCCN4CCOCC4)c3Cl)c2n1	–
316	–	Cc1ccc2cccc(OCc3c(Cl)ccc(S(=O)(=O)NC(C)(C)C(=O)NCCCNCc4ccoc4)c3Cl)c2n1	–
2.51	20	Cc1ccc2cccc(OCc3c(Cl)ccc(S(=O)(=O)NC(C)(C)C(=O)N4CCN(CCCCCCN)CC4)c3Cl)c2n1	–
7940	–	COCCNC(=O)C(C)(C)NS(=O)(=O)c1ccc(Cl)c(COc2cccc3ccc(C)nc23)c1Cl	–
251	–	Cc1ccc2cccc(OCc3c(Cl)ccc(S(=O)(=O)NC(C)(C)C(=O)NCCCN4CCN(C)CC4)c3Cl)c2n1	–
100	–	Cc1ccc2cccc(OCc3c(Cl)ccc(S(=O)(=O)NC(C)(C)C(=O)N4CCCNCCC4)c3Cl)c2n1	–
1.58	11	Cc1ccc2cccc(OCc3c(Cl)ccc(S(=O)(=O)NC(C)(C)C(=O)N4CCN(C(=N)NCCCN)CC4)c3Cl)c2n1	–
1.58	7.94	Cc1ccc2cccc(OCc3c(Cl)ccc(S(=O)(=O)NC(C)(C)C(=O)N4CCN(CCCCCCN=C(N)N)CC4)c3Cl)c2n1	–
3.98	25.1	Cc1ccc2cccc(OCc3c(Cl)ccc(S(=O)(=O)NC(C)(C)C(=O)N4CCN(C(=O)CN5CCNCC5)CC4)c3Cl)c2n1	–

Ki (B2 bradykinin receptor [1]) [nM]	Kb (B2 bradykinin receptor [2]) [nM]	SMILES	other results
398	–	COCCCNC(=O)C(C)(C)NS(=O)(=O)c1ccc(Cl)c(COc2cccc3ccc(C)nc23)c1Cl	–
39.8	–	Cc1ccc2cccc(OCc3c(Cl)ccc(S(=O)(=O)NC(C)(C)C(=O)NCCCN=C(N)N)c3Cl)c2n1	–
79.4	–	Cc1ccc2cccc(OCc3c(Cl)ccc(S(=O)(=O)NC(C)(C)C(=O)NC4CCNCC4)c3Cl)c2n1	–
20	–	Cc1ccc2cccc(OCc3c(Cl)ccc(S(=O)(=O)NC(C)(C)C(=O)NCCN=C(N)N)c3Cl)c2n1	–
7940	–	Cc1ccc2cccc(OCc3c(Cl)ccc(S(=O)(=O)NC(C)(C)C(=O)Nc4ccccc4)c3Cl)c2n1	–
20	–	Cc1ccc2cccc(OCc3c(Cl)ccc(S(=O)(=O)NC(C)(C)C(=O)NCCCNC(=O)c4ccc(C(=N)N)cc4)c3Cl)c2n1	–
200	–	COc1ccc(CNCCCNC(=O)C(C)(C)NS(=O)(=O)c2ccc(Cl)c(COc3cccc4ccc(C)nc34)c2Cl)cc1	–
398	–	Cc1ccc2cccc(OCc3c(Cl)ccc(S(=O)(=O)NC(C)(C)C(=O)NCCCNCc4ccc(F)cc4)c3Cl)c2n1	–
> 10000	–	Cc1ccc2cccc(OCc3c(Cl)ccc(S(=O)(=O)NC(C)(C)C(=O)NCCCc4ccccc4)c3Cl)c2n1	–
126	–	Cc1ccc2cccc(OCc3c(Cl)ccc(S(=O)(=O)NC(C)(C)C(=O)NCCCNCc4ccc(C(N)=O)cc4)c3Cl)c2n1	–
0.501	2.51	Cc1cc(C)c2cccc(OCc3c(Cl)ccc(S(=O)(=O)NC(C)(C)C(=O)N4CCN(C(=O)C[C@@H](N)CCCCN(C)C)CC4)c3Cl)c2n1	–
> 10000	–	Cc1ccc2cccc(OCc3c(Cl)ccc(S(=O)(=O)NC(C)(C)C(=O)NCCc4ccccc4)c3Cl)c2n1	–
10	39.8	Cc1ccc2cccc(OCc3c(Cl)ccc(S(=O)(=O)NC(C)(C)C(=O)N4CCN(CCN=C(N)N)CC4)c3Cl)c2n1	–
200	–	Cc1ccc(CNCCCNC(=O)C(C)(C)NS(=O)(=O)c2ccc(Cl)c(COc3cccc4ccc(C)nc34)c2Cl)cc1	–
10	20	CC(=O)N[C@@H](CCCCN(C)C)C(=O)N1CCN(C(=O)C(C)(C)NS(=O)(=O)c2ccc(Cl)c(COc3cccc4ccc(C)nc34)c2Cl)CC1	–
3.98	39.8	Cc1ccc2cccc(OCc3c(Cl)ccc(S(=O)(=O)NC(C)(C)C(=O)N4CCN(C(=N)N)CC4)c3Cl)c2n1	–
63.1	–	Cc1ccc2cccc(OCc3c(Cl)ccc(S(=O)(=O)NC(C)(C)C(=O)N=C(N)N)c3Cl)c2n1	–
316	–	Cc1ccc2cccc(OCc3c(Cl)ccc(S(=O)(=O)NC(C)(C)C(=O)NCCN4CCCCC4)c3Cl)c2n1	–
0.398	25.1	Cc1ccc2cccc(OCc3c(Cl)ccc(S(=O)(=O)NC(C)(C)C(=O)N4CCN(C(=O)[C@@H](N)CCCN(C)C)CC4)c3Cl)c2n1	–

Ki (B2 bradykinin receptor [1]) [nM]	Kb (B2 bradykinin receptor [2]) [nM]	SMILES	other results
1	2.51	Cc1cc(C)c2cccc(OCc3c(Cl)ccc(S(=O)(=O)NC(C)(C)C(=O)N4CCN(C(=N)NCCCN)CC4)c3Cl)c2n1	–
25.1	–	Cc1ccc2cccc(OCc3c(Cl)ccc(S(=O)(=O)NC(C)(C)C(=O)N4CCCNCC4)c3Cl)c2n1	–
> 10000	–	Cc1ccc2cccc(OCc3c(Cl)ccc(S(=O)(=O)NC(C)(C)C(=O)NCc4ccccc4)c3Cl)c2n1	–
0.631	39.8	Cc1ccc2cccc(OCc3c(Cl)ccc(S(=O)(=O)NC(C)(C)C(=O)N4CCN(C(=O)C[C@@H](N)CCCCN(C)C)CC4)c3Cl)c2n1	–
39.8	–	Cc1ccc2cccc(OCc3c(Cl)ccc(S(=O)(=O)NC(C)(C)C(=O)NCCCNCc4ccccn4)c3Cl)c2n1	–
200	–	Cc1ccc2cccc(OCc3c(Cl)ccc(S(=O)(=O)NC(C)(C)C(=O)NCCCCN)c3Cl)c2n1	–
794	–	Cc1ccc2cccc(OCc3c(Cl)ccc(S(=O)(=O)NC(C)(C)C(=O)NCCCNCc4ccc(Cl)cc4)c3Cl)c2n1	–
200	–	Cc1ccc2cccc(OCc3c(Cl)ccc(S(=O)(=O)NC(C)(C)C(=O)NCCCNCc4ccccc4)c3Cl)c2n1	–
2510	–	Cc1ccc2cccc(OCc3c(Cl)ccc(S(=O)(=O)NC(C)(C)C(=O)NCCN4CCOCC4)c3Cl)c2n1	–
7.94	–	Cc1cc(C)c2cccc(OCc3c(Cl)ccc(S(=O)(=O)NC(C)(C)C(=O)NCCCNc4ccc(C(=N)N)cc4)c3Cl)c2n1	–
79.4	–	Cc1ccc2cccc(OCc3c(Cl)ccc(S(=O)(=O)NC(C)(C)C(=O)NCCCNCc4ccc(O)cc4)c3Cl)c2n1	–
158	–	Cc1ccc2cccc(OCc3c(Cl)ccc(S(=O)(=O)NC(C)(C)C(=O)NCC4CCNCC4)c3Cl)c2n1	–
0.398	0.794	Cc1cc(C)c2cccc(OCc3c(Cl)ccc(S(=O)(=O)NC(C)(C)C(=O)N4CCN(C(=O)[C@@H](N)CCCN(C)C)CC4)c3Cl)c2n1	inhibition in vivo at 0.3 µmol/kg (Cavia porcellus [3]): 80%; Activity (Cavia porcellus [4]): 30%
158	–	Cc1ccc2cccc(OCc3c(Cl)ccc(S(=O)(=O)NC(C)(C)C(=O)NCCCN)c3Cl)c2n1	–
–	3.16	Cc1cc(C)c2cccc(OCc3c(Cl)ccc(S(=O)(=O)NC(C)(C)C(=O)N4CCN(C(=O)[C@@H](N)CCCCN(C)C)CC4)c3Cl)c2n1	–
0.794	39.8	Cc1ccc2cccc(OCc3c(Cl)ccc(S(=O)(=O)NC(C)(C)C(=O)N4CCN(C(=O)C[C@@H](N)CCCN(C)C)CC4)c3Cl)c2n1	–
158	–	Cc1ccc2cccc(OCc3c(Cl)ccc(S(=O)(=O)NC(C)(C)C(=O)NCCCNCc4c[nH]cn4)c3Cl)c2n1	–
25.1	–	Cc1ccc2cccc(OCc3c(Cl)ccc(S(=O)(=O)NC(C)(C)C(=O)N4CCNCC4)c3Cl)c2n1	–
